The source of these data is ChEMBL document CHEMBL1629622, “Isolation of VanB-type Enterococcus faecalis strains from nosocomial infections: first report of the isolation and identification of the pheromone-responsive plasmids pMG2200, Encoding VanB-type vancomycin resistance and a Bac41-type bacteriocin, and pMG2201, encoding erythromycin resistance and …” (2009).

Each structure is given as a SMILES string. ≈ marks a conversion by molar mass, not a printed value. Calls of active or inactive are those of the source. The rule behind the calls is not given here. Residues, ends and D or L forms follow the SMILES beside them.

In test [1] the test system is Enterococcus faecalis. Description: Induction of aggregation of Enterococcus faecalis JH2SS harboring pMG2200 at 100 ng/ml. Format: functional, organism-based. The gist of the method:
(§1)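 Donor E. faecalis JH2SS carrying the plasmid, exposed 2 h to synthetic pheromone (cAD1, cPD1, cCF10, cOB1 or cAM373 at 100 ng/ml) or to FA2-2 culture filtrate. Aggregation (clumping) of cells scored visually afterwards. A short 10-min mating with FA2-2 followed induction.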

Test [2] has as its system Enterococcus faecalis. Description: Induction of aggregation of Enterococcus faecalis JH2SS harboring pMG2201 at 100 ng/ml. It counts as functional, organism-based. The gist of the method: as §1
Test [3] relates to Enterococcus faecalis. Nature of the test: Antimicrobial activity against Enterococcus faecalis NKH1 harboring pMG2200-like plasmid after 24 hrs by agar dilution method. Particulars: NKH1, 24 h. Format: functional. The gist of the method: (§2)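 Agar dilution MICs on clinical E. faecalis isolates. Overnight Mueller-Hinton broth culture diluted 100-fold; ~5 × 10^5 cells inoculated onto Mueller-Hinton medium holding a concentration series of each drug. Incubated at 37°C and read at 24 h. Testing and interpretation follow CLSI (NCCLS) standards, with E. faecium ATCC 9790 as control strain.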
On the technique in general: In agar dilution the substance is mixed into plates at graded concentrations.

The subject of test [4] is Enterococcus faecalis. Nature of the test: Antimicrobial activity against Enterococcus faecalis NKH2 harboring pMG2200-like and pMG2201-like plasmids after 24 hrs by agar dilution method. It counts as functional. The note with it: NKH2, 24 h. The gist of the method:
as §2

Test [5] has as its system Enterococcus faecalis. Description: Antimicrobial activity against Enterococcus faecalis NKH3 harboring pMG2200-like and pMG2201-like plasmids after 24 hrs by agar dilution method. Format: functional. The note with it: NKH3, 24 h. The gist of the method:
as §2

Test [6] deals with Enterococcus faecalis. Description: Antimicrobial activity against Enterococcus faecalis NKH4 harboring pMG2200-like and pMG2201-like plasmids after 24 hrs by agar dilution method. Format: functional. Particulars: NKH4, 24 h. The gist of the method:
as §2

Test [7] relates to Enterococcus faecalis. Nature of the test: Antimicrobial activity against Enterococcus faecalis NKH5 harboring pMG2200-like plasmid after 24 hrs by agar dilution method. Particulars: NKH5, 24 h. Format: functional. The gist of the method: as §2
For test [8], the system named is Enterococcus faecalis. Description: Antimicrobial activity against Enterococcus faecalis NKH6 harboring pMG2200-like and pMG2201-like plasmids after 24 hrs by agar dilution method. Format: functional. Particulars: NKH6, 24 h. The gist of the method: as §2
The test system of test [9] is Enterococcus faecalis. Nature of the test: Antimicrobial activity against Enterococcus faecalis NKH10 harboring pMG2200-like and pMG2201-like plasmids after 24 hrs by agar dilution method. It counts as functional. Particulars: NKH10, 24 h. The gist of the method:
as §2

The subject of test [10] is Enterococcus faecalis. Nature of the test: Antimicrobial activity against Enterococcus faecalis NKH11 harboring pMG2200-like plasmid after 24 hrs by agar dilution method. It counts as functional. The note with it: NKH11, 24 h. The gist of the method:
as §2

The test system of test [11] is Enterococcus faecalis. Description: Antimicrobial activity against Enterococcus faecalis NKH12 harboring pMG2200-like and pMG2201-like plasmids after 24 hrs by agar dilution method. Format: functional. Particulars: NKH12, 24 h. The gist of the method:
as §2

The subject of test [12] is Enterococcus faecalis. Description: Antimicrobial activity against Enterococcus faecalis NKH15 harboring pMG2200-like and pMG2201-like plasmids after 24 hrs by agar dilution method. The note with it: NKH15, 24 h. It counts as functional. The gist of the method: as §2
The test system of test [13] is Enterococcus faecalis. Description: Antimicrobial activity against Enterococcus faecalis NKH7 harboring pMG2200-like plasmid after 24 hrs by agar dilution method. The note with it: NKH7, 24 h. Format: functional. The gist of the method: as §2
Test [14] concerns Enterococcus faecalis. Description: Antimicrobial activity against Enterococcus faecalis NKH8 harboring pMG2200-like and pMG2201-like plasmids after 24 hrs by agar dilution method. Particulars: NKH8, 24 h. It counts as functional. The gist of the method: as §2
For test [15], the system named is Enterococcus faecalis. Nature of the test: Antimicrobial activity against Enterococcus faecalis NKH9 harboring pMG2200-like and pMG2201-like plasmids after 24 hrs by agar dilution method. Format: functional. Particulars: NKH9, 24 h. The gist of the method:
as §2

Test [16] relates to Enterococcus faecalis. Nature of the test: Antimicrobial activity against Enterococcus faecalis NKH13 harboring pMG2200-like and pMG2201-like plasmids after 24 hrs by agar dilution method. It counts as functional. The note with it: NKH13, 24 h. The gist of the method: as §2
Test [17] concerns Enterococcus faecalis. Description: Antimicrobial activity against Enterococcus faecalis NKH14 harboring pMG2200-like and pMG2201-like plasmids after 24 hrs by agar dilution method. The note with it: NKH14, 24 h. It counts as functional. The gist of the method:
as §2

Test [18] concerns Enterococcus faecalis. Description: Antimicrobial activity against Enterococcus faecalis NKH16 harboring pMG2200-like plasmid after 24 hrs by agar dilution method. The note with it: NKH16, 24 h. Format: functional. The gist of the method:
as §2

The test system of test [19] is Enterococcus faecalis. Description: Antimicrobial activity against Enterococcus faecalis NKH17 harboring pMG2200-like plasmid after 24 hrs by agar dilution method. It counts as functional. The note with it: NKH17, 24 h. The gist of the method:
as §2

Test [20] deals with Enterococcus faecalis. Description: Antimicrobial activity against Enterococcus faecalis NKH18 harboring pMG2200-like and pMG2201-like plasmids after 24 hrs by agar dilution method. It counts as functional. The note with it: NKH18, 24 h. The gist of the method: as §2

For orientation: MIC means the least concentration at which growth counts as inhibited. Low readings indicate inhibition by little substance, high ones a need for much substance.

As to `CC[C@H](C)[C@H](NC(=O)[C@H](C)N)C(=O)N[C@@H](Cc1ccccc1)C(=O)N[C@H](C(=O)N[C@@H](CC(C)C)C(=O)N[C@@H](C)C(=O)N[C@@H](CO)C(=O)O)[C@@H](C)CC` (H-AIFILAS-OH), the result in the test with Enterococcus faecalis [1] and with Enterococcus faecalis [2] was inactive.

Take `CSCC[C@H](NC(=O)[C@@H](NC(=O)[C@H](CC(C)C)NC(=O)[C@@H](N)Cc1ccccc1)C(C)C)C(=O)N[C@@H](Cc1ccccc1)C(=O)N[C@@H](CC(C)C)C(=O)N[C@@H](CO)C(=O)NCC(=O)O` (H-FLVMFLSG-OH): the outcome with Enterococcus faecalis [1] and in the test with Enterococcus faecalis [2] was inactive.

Regarding `CC(C)C[C@H](NC(=O)[C@@H](NC(=O)[C@H](C)NC(=O)[C@@H](N)C(C)C)C(C)C)C(=O)N[C@H](C(=O)N[C@@H](CC(C)C)C(=O)NCC(=O)N[C@@H](C)C(=O)O)C(C)C` (H-VAVLVLGA-OH), the result in the test with Enterococcus faecalis [1] and in the test on Enterococcus faecalis [2] was inactive.

Turning to `CC1(C)S[C@@H]2[C@H](NC(=O)[C@H](N)c3ccccc3)C(=O)N2[C@H]1C(=O)O` [AMPICILLIN], the MIC against Enterococcus faecalis [3], in the test with Enterococcus faecalis [4], in the test with Enterococcus faecalis [5], with Enterococcus faecalis [6], in the test on Enterococcus faecalis [7] and against Enterococcus faecalis [8] was 4 µg/mL (≈ 11.4 µM) each time. The minimal inhibitory concentration (MIC) in the test on Enterococcus faecalis [9], in the test with Enterococcus faecalis [10], in the test on Enterococcus faecalis [11] and against Enterococcus faecalis [12] was 4 µg/mL (≈ 11.4 µM) throughout.

As to `O=C(N[C@H](CO)[C@H](O)c1ccc([N+](=O)[O-])cc1)C(Cl)Cl` [CHLORAMPHENICOL], the MIC against Enterococcus faecalis [3] was 8 µg/mL (≈ 24.8 µM); against Enterococcus faecalis [4] it was 8 µg/mL (≈ 24.8 µM); against Enterococcus faecalis [5], 8 µg/mL (≈ 24.8 µM); against Enterococcus faecalis [6], 8 µg/mL (≈ 24.8 µM); against Enterococcus faecalis [7], 4 µg/mL (≈ 12.4 µM); in the test on Enterococcus faecalis [8] it was 8 µg/mL (≈ 24.8 µM). Also, the MIC came out at 4 µg/mL (≈ 12.4 µM) in the test with Enterococcus faecalis [13]; 8 µg/mL (≈ 24.8 µM) against Enterococcus faecalis [14]; 8 µg/mL (≈ 24.8 µM) in the test with Enterococcus faecalis [15]; 8 µg/mL (≈ 24.8 µM) in the test on Enterococcus faecalis [9]; 8 µg/mL (≈ 24.8 µM) in the test on Enterococcus faecalis [10]; 8 µg/mL (≈ 24.8 µM) in the test on Enterococcus faecalis [11]. Besides, the MIC with Enterococcus faecalis [16] turned out to be 8 µg/mL (≈ 24.8 µM); in the test with Enterococcus faecalis [17], 8 µg/mL (≈ 24.8 µM); in the test on Enterococcus faecalis [12], 8 µg/mL (≈ 24.8 µM); in the test on Enterococcus faecalis [18] it was 4 µg/mL (≈ 12.4 µM); with Enterococcus faecalis [19] it was 4 µg/mL (≈ 12.4 µM); in the test on Enterococcus faecalis [20], 8 µg/mL (≈ 24.8 µM).

In the case of `O=C(O)c1cn(C2CC2)c2cc(N3CCNCC3)c(F)cc2c1=O` [CIPROFLOXACIN], the MIC in the test on Enterococcus faecalis [3], against Enterococcus faecalis [4], with Enterococcus faecalis [5], in the test with Enterococcus faecalis [6], against Enterococcus faecalis [7] and with Enterococcus faecalis [8] was 64 µg/mL (≈ 193 µM) each time. The MIC against Enterococcus faecalis [13], against Enterococcus faecalis [14], against Enterococcus faecalis [15], in the test with Enterococcus faecalis [9], in the test on Enterococcus faecalis [10] and against Enterococcus faecalis [11] was 64 µg/mL (≈ 193 µM) in each case. For the same compound, the minimum inhibitory concentration (MIC) against Enterococcus faecalis [16], against Enterococcus faecalis [17], in the test with Enterococcus faecalis [12], against Enterococcus faecalis [18], in the test with Enterococcus faecalis [19] and against Enterococcus faecalis [20] was 64 µg/mL (≈ 193 µM) throughout.
